# Assay results from publication PMC6108325 (Bioorganic & medicinal chemistry, 2014).
# Assays:
# MRSA PK = MRSA PK (Staphylococcus aureus, UniProt Q6GG09); experiment: MRSA PK enzyme inhibition assay; type: biochemical, methicillin-resistant Staphylococcus aureus; details: for fold more potent than 33c: MRSA PK inhibition relative to 33c; for fold decrease in activity compared to 10a: MRSA PK inhibition relative to 10a
# In short: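 His-tagged recombinant MRSA pyruvate kinase construct, prepared as in earlier work. […] IC50 was calculated from a triplicate 15-point titration. Where no IC50 was obtained, % inhibition at the highest concentration tested was reported.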
# S. aureus ATCC 29213 = experiment: In vitro susceptibility testing; type: cell-based, Staphylococcus aureus
# S. aureus (ATCC29213) = experiment: MIC in absence and presence of efflux inhibitor verapamil; type: cell-based, Staphylococcus aureus
# [1] = system: S. aureus LAC Δpyk::Erm^R; experiment: Bacterial killing assay, PK-deficient mutant; type: cell-based, Staphylococcus aureus; details: 1.6 μM
# Wild-type S. aureus LAC = experiment: Bacterial killing assay, wild type; type: cell-based, Staphylococcus aureus; details: 1.6 μM, aerobic growth in BHI
# MRSA strain MW2 (USA400) = experiment: In vitro susceptibility testing; type: cell-based, methicillin-resistant Staphylococcus aureus; details: CAMHB
# [2] = Staphylococcus aureus, ATCC29213
# [3] = Staphylococcus aureus, ATCC29213, absence of verapamil
# MRSA PK, sequence (Q6GG09 whole entry): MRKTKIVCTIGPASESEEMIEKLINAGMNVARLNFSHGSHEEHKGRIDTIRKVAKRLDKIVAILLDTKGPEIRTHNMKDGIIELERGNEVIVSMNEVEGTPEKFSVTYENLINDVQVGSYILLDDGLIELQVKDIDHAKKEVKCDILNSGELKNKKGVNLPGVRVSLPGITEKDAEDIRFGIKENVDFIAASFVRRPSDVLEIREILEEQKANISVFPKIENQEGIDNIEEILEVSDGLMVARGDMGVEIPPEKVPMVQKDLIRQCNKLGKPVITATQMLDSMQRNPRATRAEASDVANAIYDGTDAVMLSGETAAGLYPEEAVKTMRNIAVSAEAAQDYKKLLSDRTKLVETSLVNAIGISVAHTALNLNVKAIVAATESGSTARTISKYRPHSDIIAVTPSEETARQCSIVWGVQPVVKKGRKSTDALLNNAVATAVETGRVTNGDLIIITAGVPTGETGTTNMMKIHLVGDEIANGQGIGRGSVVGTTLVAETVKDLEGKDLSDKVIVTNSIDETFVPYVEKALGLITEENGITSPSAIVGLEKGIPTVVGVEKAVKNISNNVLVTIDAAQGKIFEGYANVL
compound,measurement,setting,value
2-(4-(1H-Indol-2-yl)-3-nitrophenyl)-6-bromo-1H-indole [33d],fold more potent than 33c,MRSA PK,2–3 fold
same,% Inhibition of MRSA PK,MRSA PK; at 10 μM (Table 4),86.2%
same,IC50,MRSA PK; triplicate 15-point titration,1.8 nM
"5′,6-Dibromo-1-methyl-1H,2′H-2,2′-biindole [12b]",% inhibition at the highest concentration tested,MRSA PK; @ 10 μM,25% @ 10 μM
"Brc1ccc2cc(-c3cc4ccc(Br)cc4[nH]3)[nH]c2c1 [10b, 6,6′-Dibromo-1H,1′H-2,2′-biindole]",MIC,S. aureus ATCC 29213; [2],16 µg/mL
same,MIC,S. aureus (ATCC29213); [3],16 µg/mL
"Brc1ccc2[nH]c(-c3cc4ccc(Br)cc4[nH]3)cc2c1 [10c, 5,6-Bibromo-1H,1′H-2,2′-biiindole]",MIC,S. aureus ATCC 29213; [2],0.3 µg/mL
"Clc1ccc2[nH]c(-c3cc4ccc(Br)cc4[nH]3)cc2c1 [10d, 6′-Bromo-5-chloro-1H,1′H-2,2′-biindole]",MIC,S. aureus ATCC 29213; [2],0.3 µg/mL
same,bactericidal effect,[1]; TSB without glucose + 1% sodium pyruvate (TSB-G+P),unable to kill
same,bactericidal effect,[1]; aerobic growth in BHI,merely acted statically
same,bactericidal effect,Wild-type S. aureus LAC,highly bactericidal
"Fc1ccc2[nH]c(-c3cc4ccc(Br)cc4[nH]3)cc2c1 [10e, 6′-Bromo-5-fluoro-1H,1′H-2,2′-biindole]",MIC,S. aureus ATCC 29213; [2],0.3 µg/mL
"Brc1ccc2[nH]c(-c3cc4cc(Br)ccc4[nH]3)cc2c1 [10i, 5,5′-Bibromo-1H,1′H-2,2′-biindole]",MIC,S. aureus ATCC 29213; [2],> 64 µg/mL
"Brc1cc2cc(-c3cc4cc(Br)c(Br)cc4[nH]3)[nH]c2cc1Br [10l, 5,5′,6,6′-Tetrabromo-1H,1′H-2,2′-biindole]",MIC,S. aureus ATCC 29213; [2],> 64 µg/mL
same,MIC,S. aureus ATCC 29213; minimum concentration to give >98% inhibition of growth,> 64 µg/mL
same,MIC,S. aureus (ATCC29213); [3],> 64 µg/mL
same,shift of MIC by verapamil,S. aureus (ATCC29213); absence vs presence of verapamil (200 mg/L),at least fourfold
"Brc1ccc2cc(-c3nc4ccccc4s3)[nH]c2c1 [22a, 2-(6-Bromo-1H-indol-2-yl)benzo[d]thiazole]",fold decrease in activity compared to 10a,MRSA PK,5–8 fold
"Brc1ccc2cc(-c3cc4ccccc4o3)[nH]c2c1 [22b, 2-(Benzofuran-2-yl)-6-bromo-1H-indole]",fold decrease in activity compared to 10a,MRSA PK,5–8 fold
"COc1cc(-c2cc3ccccc3[nH]2)ccc1-c1cc2ccc(Br)cc2[nH]1 [33e, 2-(4-(1H-Indol-2-yl)-2-methoxyphenyl)-6-bromo-1H-indole]",fold more potent than 33c,MRSA PK,2–3 fold
"CN[C@H](CC(C)C)C(=O)N[C@H]1C(=O)N[C@@H](CC(N)=O)C(=O)N[C@H]2C(=O)N[C@H]3C(=O)N[C@H](C(=O)N[C@H](C(=O)O)c4cc(O)cc(O)c4-c4cc3ccc4O)[C@H](O)c3ccc(c(Cl)c3)Oc3cc2cc(c3O[C@@H]2O[C@H](CO)[C@@H](O)[C@H](O)[C@H]2O[C@H]2C[C@](C)(N)[C@H](O)[C@H](C)O2)Oc2ccc(cc2Cl)[C@H]1O [vancomycin, reference compound]",MIC,S. aureus (ATCC29213); [2],2 µg/mL
same,MIC,S. aureus (ATCC29213); presence of verapamil (200 mg/L),2 µg/mL
same,MIC,MRSA strain MW2 (USA400),2 µg/mL
